Consider 22 sequences from the EternaBench riboswitch data.

For series [1], the system named is MS2 coat protein. As to the kind of experiment: apparent Kd, MS2 coat protein; higher = weaker binding; RNA-MaP array; theophylline 2 mM where present. The essentials: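 Stalled E. coli RNA polymerase transcribed the designs on Illumina sequencing-chip clusters. SNAP-549-labelled MS2 coat protein was titrated from 0.7 or 1.5 nM, doubling to 3 µM, without and then with constant ligand, in 100 mM Tris-HCl pH 7.5, 80 mM KCl, 4 mM MgCl2, BSA, DTT, yeast tRNA and Tween-20. Per-cluster binding curves were fitted to green signal normalised to red-channel RNA signal and control-cluster median Fmax. The apparent Kd is the median of the filtered fits.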

Series [2] concerns MS2 coat protein. As to the kind of experiment: apparent Kd, MS2 coat protein; higher = weaker binding; RNA-MaP array. The method, boiled down:
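Apparent Kd is the median of per-cluster binding-curve fits for designed RNAs transcribed from sequenced DNA templates on an Illumina sequencing chip. The RNAs were incubated at room temperature with fluorescently labeled MS2 coat protein at 1.5 nM to 3 μM, with or without input ligand, and designs measured on fewer than 10 clusters were excluded.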

[3] abbreviates: designed as: ON switch for theophylline, no ligand.
The mark [4] stands for this setting: ligand present: theophylline, designed as: ON switch for theophylline.
[5] abbreviates: designed as: OFF switch for theophylline, no ligand.
Where [6] appears, read: ligand present: theophylline, designed as: OFF switch for theophylline.
The mark [7] stands for this setting: designed as: ON switch for flavin mononucleotide, no ligand.
[8] abbreviates: ligand present: flavin mononucleotide, designed as: ON switch for flavin mononucleotide.
The mark [9] stands for this setting: designed as: OFF switch for flavin mononucleotide, no ligand.
[10] abbreviates: ligand present: flavin mononucleotide, designed as: OFF switch for flavin mononucleotide.

On to “ACAUGAGGAUCACCCAUGUCACGGCACGAUACCAGCUGAUGCGGUGGCCCUUGGCAGCGUGACGUUUGGUCCCGCGGAUGACACG”, for which the “apparent Kd” value was determined as 200 nM in the series on MS2 coat protein [1] (setting [3]) and 117 nM in the series with MS2 coat protein [1] (setting [4]).
For the sequence “CAGAGCUACCGGGAUACCAGAAAUGGUAUUCCUUAAUUUCUUACAUGAGGAUCACCCAUGUUCCCUUGGCAGCUUGGUAGCUCUG”, the “apparent Kd” value in the series on MS2 coat protein [1] (setting [5]) was 86.4 nM; in the series with MS2 coat protein [1] (setting [6]), 385 nM.
Regarding “UUAUAUAUACAUGAGGAUCACCCAUGUGAUACCAGCCUGGAAACAGGCCCUUGGCAGCACAAAUACUCCAGAAAAUAUAAUAAAU”, the results for the “apparent Kd” value with MS2 coat protein [1] (setting [5]) and with MS2 coat protein [1] (setting [6]) were 26.7 nM and 199 nM, respectively.
Take “ACAUGAGGAUCACCCAUGUCUGCCUCGGAUACCAGCGGAAGAAAACGCCCUUGGCAGCCGAACAUGAGGAUCACCCAUGUAGGCU”: the “apparent Kd” value came to 48.2 nM in the series on MS2 coat protein [1] (setting [3]) and 56.8 nM in the series on MS2 coat protein [1] (setting [4]).
With “GAGCUGAUGUAGAGCGAAUAUACGAGAGAUACCAGUACAGAAAUGUACCCUUGGCAGCUCAACUUUACAUGAGGAUCACCCAUGU”, the “apparent Kd” value in the series on MS2 coat protein [1] (setting [5]) amounted to 13.8 nM; in the series on MS2 coat protein [1] (setting [6]), 15.3 nM.
Regarding “GUACCUCCUCAGAAGGCGCGUAGAGCCGGCACAUGAGGAUCACCCAUGUCGAGGCGAAAUGCAGGCGAGGAUAUGAAGGGUUUC”, the “apparent Kd” value in the series with MS2 coat protein [2] (setting [7]) was determined as 4.88 nM; in the series on MS2 coat protein [2] (setting [8]), 4.92 nM.
In the case of “ACAAGGAGUCAAGGAUAUGAUAGAAGUUACACAUGAGGAUCACCCAUGUUUCUCCGGUGUCAGAAUCAGAAGGUGAGUAUGCAU”, the “apparent Kd” value with MS2 coat protein [2] (setting [9]) came out at 85.2 nM; in the series on MS2 coat protein [2] (setting [10]), 74.7 nM.
“CCUCGGCCAUCAGGAUAUCAUUCUCCGAUGCGGAACAUGAGGAUCACCCAUGUUGGGUACCCGUGUGAGAAGGGAUGCGUACGG”: the entries for the “apparent Kd” value with MS2 coat protein [2] (setting [9]) and in the series on MS2 coat protein [2] (setting [10]) were 74.3 nM and 62.2 nM, respectively.
In the case of “CCAUGGAGGACUGAGGAUAUUCGCAUAAGCACAUGAGGAUCACCCAUGUCAGAAAUAAAUCUCUAGAAGAAGGCAGCGCUAAGACA”, the “apparent Kd” value in the series with MS2 coat protein [2] (setting [7]) was found to be 12.9 nM; with MS2 coat protein [2] (setting [8]), 13.2 nM.
Turning to “GUACCGUAAACGGCCGCCACUGACAUGAGGAUCACCCAUGUGCUGGUGGUGCACAACCUCAGGUUCAGGACCGGGUUUCCGAGCU”, the “apparent Kd” value with MS2 coat protein [2] (designed as: OFF switch for tryptophan, no ligand) amounted to 25.1 nM; in the series with MS2 coat protein [2] (ligand present: tryptophan, designed as: OFF switch for tryptophan), 55 nM.
For “GCGAAGCGAGGAUAUUAAUCCGUACACAUGAGGAUCACCCAUGUGAAUCAAUCAUGUGGUUAAGAAGGCGCGUGGG”, the “apparent Kd” value came out at 541 nM with MS2 coat protein [2] (setting [9]) and 73.2 nM with MS2 coat protein [2] (setting [10]).
In the case of “AACUGUAAUACAAGAACAUGAGGAUCACCCAUGUGUCGCGCAGAGGAUAUACUGGUUCGCUGUCCGUAGAAGGCUGAGCACAUG”, the “apparent Kd” value in the series on MS2 coat protein [2] (setting [7]) stood at 33.9 nM; in the series on MS2 coat protein [2] (setting [8]), 23.9 nM.
Regarding “UACAUGAGGAUCACCCAUGUUUAUUGGUAGAACGGAUAAUGGGAGGAUAUGAACCGAUCAGAUCAUCAGAAGGCCCUUAAUGGG”, the “apparent Kd” value was found to be 29 nM with MS2 coat protein [2] (setting [7]) and 20 nM in the series with MS2 coat protein [2] (setting [8]).
As for “GACGGGCCUAUUGAUACCAGACCUAGUGACAACAUGAGGAUCACCCAUGUGACGGCAAAAGUCCCUUGGCAGCAAGUAGAAAUAA”, the “apparent Kd” value in the series with MS2 coat protein [2] (setting [3]) came out at 12.6 nM; with MS2 coat protein [2] (setting [4]), 12.3 nM.
“GAUUGCGGUGUGAGGAUAUCUGUUUAACAAAAGCCAGAGAAGGCACAUGAGGAUCACCCAUGUAGAUGCCGGCC”: the “apparent Kd” value amounted to 8.38 nM in the series with MS2 coat protein [2] (setting [9]) and 10.5 nM with MS2 coat protein [2] (setting [10]).
In the case of “AGAUUCUCUGAAGGAUAUCGCGUUUAUUUCGAGCGAGAAGGUCAAUUAUGGGAGAUGCACAUGAGGAUCACCCAUGUUCGAAAA”, the “apparent Kd” value in the series on MS2 coat protein [2] (setting [9]) amounted to 339 nM; in the series on MS2 coat protein [2] (setting [10]), 119 nM.
For the sequence “CAAAUGUGCACUCGUGAUACAUGAGGAUCACCCAUGUCAACUAAGGAUAUCUGGAAGUCACAUCGAGAGAAGGUAGCGUACCCU”, the “apparent Kd” value in the series on MS2 coat protein [2] (setting [9]) is 10.5 nM; with MS2 coat protein [2] (setting [10]) it was 9.44 nM.
As to “UGGGUCCGAUCAGGAUAUUAGCUACCGGAGUAUGACUGGUACUACAUGAGGAUCACCCAUGUUGCUAAGAAGGGAUGAACUGAA”, the “apparent Kd” value with MS2 coat protein [2] (setting [7]) amounted to 97.4 nM; in the series with MS2 coat protein [2] (setting [8]) it was 26.6 nM.
With “CAUACGCCGCAGAAGGAGUCGAGUCCGUUUCAACUAGGAUAUGCCAGAACAUGAGGAUCACCCAUGUUGCGGGUGCAGCUCAAU”, the “apparent Kd” value in the series on MS2 coat protein [2] (setting [9]) was determined as 37.8 nM; in the series with MS2 coat protein [2] (setting [10]) it was 38.9 nM.
As for “UGGGAUAGCCAGAAGGUGGAAGCAACAACUGUCCAAGGAUAUGGUUGUUAUAAGGCAUCACACAUGAGGAUCACCCAUGUUAAU”, the “apparent Kd” value with MS2 coat protein [2] (setting [7]) stood at 83.2 nM; in the series on MS2 coat protein [2] (setting [8]), 35.2 nM.
For the sequence “UACUCACAUGAGGAUCACCCAUGUUGUCUCAAGAUAGGAUAUGACUGGCUAUGCAUCGGUUCAGAAGGAUCUUCUA”, the “apparent Kd” value in the series with MS2 coat protein [2] (setting [7]) amounted to 19.7 nM; with MS2 coat protein [2] (setting [8]), 11.3 nM.
For the sequence “ACCGUGUCAGGAUAUCGGGUAUUCUUCCGUAUAAUACCAGCCGAGAAGGGACAUGAGGAUCACCCAUGUGGACA”, the “apparent Kd” value was 33.2 nM in the series on MS2 coat protein [2] (setting [9]) and 57.8 nM with MS2 coat protein [2] (setting [10]).

Broadly, the apparent Kd is a dissociation constant that holds for the conditions of the assay.
